High-throughput results as filed in PubChem.
KCC2 mod: KCC2 cotransporter modulators, thallium flux, primary screen, cell-based, HEK293 KCC2, FluoZin-2 fluorescence, MLSMR; Solute carrier family 12 member 5 (Homo sapiens), Q9H2X9; KCC2 cells, thallium flux FluoZin-2 fluorescence; B-score of Tl+ flux slope (higher = more flux/activation; lower = inhibition) at 10 µM; 190,000 compounds, 2.2% hits; AID 1456, 2008;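 active means thallium flux slope and its plate-corrected score both differing from the plate sample mean at a set confidence after two filtering rounds, in either direction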;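 further: slope of fluorescence scaled to starting intensity during 10 to 20 s after thallium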
Target sequence (Q9H2X9 whole entry, looked up): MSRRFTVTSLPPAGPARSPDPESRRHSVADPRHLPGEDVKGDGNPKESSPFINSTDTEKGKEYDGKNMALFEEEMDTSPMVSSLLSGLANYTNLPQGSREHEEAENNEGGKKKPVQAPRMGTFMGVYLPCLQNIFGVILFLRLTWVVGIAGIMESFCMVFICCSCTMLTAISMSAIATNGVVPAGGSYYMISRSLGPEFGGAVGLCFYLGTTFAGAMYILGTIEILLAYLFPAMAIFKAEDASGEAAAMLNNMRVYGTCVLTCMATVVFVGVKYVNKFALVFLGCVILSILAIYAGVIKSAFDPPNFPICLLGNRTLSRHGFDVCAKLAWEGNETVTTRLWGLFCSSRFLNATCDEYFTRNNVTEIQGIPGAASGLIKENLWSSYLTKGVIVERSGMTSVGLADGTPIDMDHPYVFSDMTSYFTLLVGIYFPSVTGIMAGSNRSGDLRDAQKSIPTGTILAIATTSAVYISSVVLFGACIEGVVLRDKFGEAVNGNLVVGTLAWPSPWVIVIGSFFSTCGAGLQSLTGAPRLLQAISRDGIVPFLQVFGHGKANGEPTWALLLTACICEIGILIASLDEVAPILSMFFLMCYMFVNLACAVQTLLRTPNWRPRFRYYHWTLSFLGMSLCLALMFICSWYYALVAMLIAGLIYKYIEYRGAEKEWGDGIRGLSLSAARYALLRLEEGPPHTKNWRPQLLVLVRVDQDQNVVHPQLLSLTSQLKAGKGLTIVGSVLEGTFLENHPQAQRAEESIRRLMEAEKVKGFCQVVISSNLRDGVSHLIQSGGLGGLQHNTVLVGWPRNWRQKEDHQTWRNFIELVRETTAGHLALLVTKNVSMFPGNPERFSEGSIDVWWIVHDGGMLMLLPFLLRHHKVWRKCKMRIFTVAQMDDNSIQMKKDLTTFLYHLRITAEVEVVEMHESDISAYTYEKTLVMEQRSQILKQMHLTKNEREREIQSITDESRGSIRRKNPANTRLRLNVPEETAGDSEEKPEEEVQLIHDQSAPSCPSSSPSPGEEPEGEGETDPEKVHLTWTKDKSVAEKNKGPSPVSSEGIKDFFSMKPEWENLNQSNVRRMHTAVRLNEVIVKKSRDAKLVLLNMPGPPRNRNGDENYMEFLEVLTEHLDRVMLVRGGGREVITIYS
STAT1 act: STAT1 signaling activators, primary screen, cell-based, HTS, luciferase reporter; activation (% of control), % at 5.5 µM; 200,000 compounds, 2.6% hits; NIH 3T3 STAT1-luciferase reporter, IFN-gamma, luminescence; 100% = IFN-gamma alone, no compound;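 active means activation above the screen-wide mean activation plus 3 SD, cut at about 130% in these data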;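 further: raw ratio to IFN-gamma control signal so 100% means no change and 0% no light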
STAT3 blocker: IL-6 driven STAT3 reporter inhibitors, primary screen, U3A cells, luciferase, luminescence, MLSCN library | IL-6 STAT3-luciferase reporter; host cell line lacks STAT1 | 190,000 compounds, 0.89% hits | inhibition, % at 5.5 µM | AID 862, 2007;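 active means inhibition above the mean inhibition across all screened compounds plus 3 SD, cut at about 44% in these data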;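 further: 0% = DMSO only wells and 100% = 100 µM nifuroxazide control wells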
STAT3 activator: IL-6 driven STAT3 reporter potentiators, primary screen, U3A cells, luciferase, luminescence, MLSCN library; IL-6 STAT3-luciferase reporter; 100% = signal with IL-6 EC80 alone; activation (% of control), % at 5.6 µM; 190,000 compounds, 0.91% hits;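 active means activation above the screen-wide mean of compound activation plus 3 SD, cut at about 130% in these data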;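 further: 0% = background luminescence of wells with medium and substrate only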
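Test system: Human STAT1-deficient U3A cells with stable STAT3-luciferase reporter | Also added: Interleukin-6, 33 ng/mL | Timing: Compound pre-incubation 1 h before IL-6, then 6 h stimulation at 37 °C | Technique: Luciferase reporter luminescence | Read-out: Percent of IL-6-only median luminescence | Benchmarks: IL-6-only wells as 100% reference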
HSV replic up: enhancers of HSV replication in host cells, fold increase, host cell viability; HSV replication augmentation in cells; maximum fold increase; 220,000 compounds, 0.005% hits; AID 1956, 2009; in the data active means maximum fold increase above about 1.5; inconclusive means no clear call, values can overlap the other calls; tested in PC3 cells
STAT1 blocker: STAT1 signaling inhibitors, primary screen, cell-based, HTS, luciferase reporter; NIH 3T3 STAT1-luciferase reporter, IFN-gamma, luminescence; inhibition, % at 5.5 µM; 200,000 compounds, 0.35% hits; AID 920, 2007;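 active means inhibition above a set limit, the mean inhibition across all tested compounds plus 3 SD, cut at about 34% in these data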;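 further: 0% = IFN-gamma with DMSO and 100% = IFN-gamma with 300 µM nifuroxazide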
Numbers without * were called inactive; i = inactive; ? = inconclusive; . = no result given. Compounds with a hit are over-represented: about 5.5% of the library has one in this group of screens.

SMILES | KCC2 mod | STAT1 act | STAT3 blocker | STAT3 activator | HSV replic up | STAT1 blocker
Cc1ccc(C(=O)N/N=C2\CCc3ccccc32)c(C)c1 | -0.0029 | 149* | -2 | 105 | i | -54
CCC(C)N=C1Sc2nc3ccc(C)cc3cc2CN1CCOC (stereo unspecified) | 0.11 | 99 | 9 | 93 | i | 0
Cc1ccc2nc(-c3ccc4c(c3)OCCO4)cn2c1 | -1.2 | . | . | . | i | .
C=C(C)COc1ccc(-c2n[nH]c(C)c2-c2ccc(OC)c(OC)c2)c(O)c1 | -0.45 | . | . | . | i | .
N=C1/C(=C\c2ccc(SCc3ccccc3)o2)C(=O)N=C2SC=NN12 | 1.3 | 103 | 14 | 94 | i | -3
CC(=O)c1c(C)[nH]c(C(=O)Nc2nc(-c3ccc(Cl)cc3)cs2)c1C | -2.6 | 101 | 2 | 102 | i | -1
CC(=O)N(C(C)=O)S(=O)(=O)c1ccc(N=NN2CCOCC2)cc1 | 0.75 | 100 | 6 | 94 | i | 0
Cc1cccc(C(=O)n2c(=S)nc3cc(C)ccn32)c1 | 0.69 | . | . | . | i | .
Cc1occc1C(=O)Nc1ccc(Br)cc1F | . | 130* | 7 | 99 | i | -32
CCc1ccc(NC(=S)NC(=O)CC(C)C)cc1 | 1.2 | 129* | -13 | 113 | i | -32
O=C(Nc1ccc2nc3n(c(=O)c2c1)CCCCC3)c1ccccn1 | . | 145* | -6 | 105 | i | -47
O=C(c1ccc(Cl)cc1)c1cnc(-c2ccc(Cl)cc2)s1 | 0.26 | 90 | 12 | 92 | i | 11
O=C(COc1ccc(Cl)cc1)NCc1cn2cc(Cl)ccc2n1 | -1.1 | 101 | 3 | 98 | i | -2
CCCCN1C(=O)C(=O)N(c2ccccc2)C1=S | 0.34 | 135* | 2 | 101 | i | -40
CC(C)c1ccc(N(C(=O)C(F)(F)F)C(C(=O)NC2CCCCC2)c2ccncc2)cc1 (stereo unspecified) | . | 97 | 6 | 101 | i | 3
COc1cccc2cc(C(=O)c3ccc([N+](=O)[O-])cc3)oc12 | -0.19 | 135* | 16 | 90 | i | -41
Cc1ccc2[nH]c3c(N4CCCCCC4)ncnc3c2c1 | . | 67 | 68* | 48 | . | 36*
Cc1nn(Cc2c(F)c(F)c(F)c(F)c2F)c(C)c1NC(=O)c1cccc(COc2ccc(Cl)cc2)c1 | 0.65 | 108 | -3 | 109 | i | -8
Cc1c(-c2ccccc2)[n+](=O)c(-c2ccc(Cl)cc2)c(C)n1[O-] | 0.34 | 93 | 9 | 96 | i | 4
O=S(=O)(Cc1ccc(Cl)cc1)c1ccccc1-c1nnc(-c2ccc(Cl)cc2)o1 | . | 100 | 7 | 103 | . | 0
Cc1ccc2nc(Cc3ccc(N)cc3)[nH]c2c1 | -0.047 | 131* | -2 | 112 | i | -35
COc1ccc(S(=O)(=O)Nc2ccc(O)c3ccccc23)cc1 | . | 99 | -37 | 134* | i | 2
CCCCN(CC)C(=O)Cn1cnc2ccc(S(=O)(=O)N3CCC(C)CC3)cc2c1=O | 0.53 | 97 | -7 | 104 | i | 3
CCCCC(=O)NC(=S)Nc1c(C)cc(Br)cc1C | 0.82 | 98 | 3 | 99 | i | 2
O=C1/C(=C/c2ccc(N3CCCC3)cc2)NC(=S)N1C1CC1 | 1 | 116 | 10 | 91 | ? | -17
SMILES | KCC2 mod | STAT1 act | STAT3 blocker | STAT3 activator | HSV replic up | STAT1 blocker
CCC1=CC(c2ccccc2)n2ncnc2N1 (stereo unspecified) | . | . | . | . | i | .
CC(C)NC(=O)c1nn(C)c2ccccc12 | 0.86 | 102 | 1 | 99 | i | -3
Cc1ccc(NC(=S)N/N=C/c2c(Cl)cccc2Cl)c(C)c1 | 53* | 107 | -17 | 115 | i | -7
CN(C(=O)c1cccnc1)c1nnc(-c2ccccn2)s1 | -0.3 | 136* | 11 | 92 | i | -39
COc1ccccc1-c1ccc(SCc2ccccc2F)nn1 | -1.3 | 129* | 8 | 96 | i | -32
Cc1ccc2c(Cl)c(C(=O)Nc3cc(C)on3)sc2c1 | 0.91 | 132* | 1 | 100 | i | -35
N#CC1=C(N)NC(SCC(=O)Nc2ccc(Br)cc2)=C(C#N)C12CCCCC2 | -4.9* | 96 | -2 | 107 | i | 4
CC(O)CN=c1cc(-c2ccccc2)oc2ccc(Cl)cc12 (stereo unspecified) | 0.073 | 134* | 10 | 95 | i | -37
COc1cccc(C2=Nc3cccc4cccc(c34)N2)c1 | -1.4 | 93 | -19 | 118 | i | 7
O=C(c1ccco1)n1c(=S)nc2ccccn21 | . | 144* | 1 | 106 | i | -48
CCN1CCN(C(c2cccs2)C(C)NS(=O)(=O)c2ccc(C)cc2)CC1 (stereo unspecified) | 0.58 | 98 | 9 | 96 | i | 2
CCOC(=O)Nc1ccc(Cc2ccncc2)cc1 | 1.3 | 99 | 2 | 100 | i | 0
Cc1ccc(C(=O)N/C(=C\c2ccc3c(c2)OCO3)C(=O)Nc2ccc(C(=O)O)cc2)cc1 | 0.35 | 101 | 10 | 93 | i | -4
CCC(=O)N1CCN(c2ccc(NC(=O)COc3ccccc3Cl)cc2)CC1 | . | 93 | 37 | 72 | i | 7
CC(=O)Nc1cc(C(=O)OCC(=O)c2ccccc2)ccc1C | -0.56 | 136* | 5 | 98 | i | -41
Clc1ccc2nc(CSCc3ccccc3)cn2c1 | -1 | 145* | 6 | 97 | i | -50
O=C(Nc1ccc(Cl)cc1)c1ccc(Br)cc1F | -0.25 | 140* | -2 | 101 | i | -43
CCOC(=O)CCn1nc(-c2ccc(Cl)cc2)cc1N | 1.1 | 138* | 12 | 94 | i | -42
Cc1nonc1C(=O)N/N=C/c1ccccc1 | 0.43 | 132* | -12 | 110 | i | -34
CCC/C(O)=C1\C(=O)CC(C)(C)CC1=Nc1ccccc1O | -1.3 | 98 | 8 | 95 | i | 0
c1ccc(Cc2cc(-c3ccccc3)on2)cc1 | 2 | 132* | -15 | 115 | i | -35
O=C(CCS(=O)(=O)c1ccccc1)Nc1ccc2c(c1)OCO2 | 0.099 | 136* | -15 | 113 | i | -37
O=[N+]([O-])c1cccc(/C=N/n2c(C3CCCCC3)n[nH]c2=S)c1 | 2.2 | 94 | 6 | 97 | i | 6
